One assay concerns the target Prothrombin (Bos taurus, UniProt P00735). As to the kind of experiment: Bovine thrombin concentration at which clotting time was prolonged 2x over the control. The class given is functional. To be noted: read-out: I50. Summed up:
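Clotting assay at 25 °C. The read-out was the time from thrombin addition to clot formation.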
`CCCCNC(=O)C(CCCN=C(N)N)NS(=O)(=O)c1cccc2c(N(C)C)cccc12` (stereo not drawn): the IC50 amounted to 2100 nM.
Consider `CCC1CCN(C(=O)C(CCCNC(=N)N)NS(=O)(=O)c2ccc3cc(OC)ccc3c2)CC1` (stereo not drawn), for which the IC50 was determined as 200 nM.
Still for that read-out and setting: then `CN(C)c1cccc2c(S(=O)(=O)NC(CCCN=C(N)N)C(=O)N3CCCCC3)cccc12` (stereo not drawn), with 1000 nM; and `CCC1CCN(C(=O)C(CCCN=C(N)N)NS(=O)(=O)c2ccc3cc(C)ccc3c2)CC1` (stereo not drawn), with 500 nM.
Same read-out and setting: then `CN(C)c1cccc2c(S(=O)(=O)NC(CCCNC(=N)N)C(=O)N3CCCCCCCC3)cccc12` (stereo not drawn), with 2000 nM.
For `CCCCCCNC(=O)C(CCCN=C(N)N)NS(=O)(=O)c1cccc2c(N(C)C)cccc12` (stereo not drawn), the IC50 was found to be 20000 nM.
With `CCC1CCN(C(=O)C(CCCN=C(N)N)NS(=O)(=O)c2ccc3c(c2)OCCO3)CC1` (stereo not drawn), the IC50 came to 25000 nM.
On the same count and under the same terms, then `CC(C)CNC(=O)C(CCCNC(=N)N)NS(=O)(=O)c1cccc2c(N(C)C)cccc12` (stereo not drawn), with 100000 nM; and `CN(C)c1cccc2c(S(=O)(=O)NC(CCCNC(=N)N)C(=O)N3CCCc4ccccc43)cccc12` (stereo not drawn), with 17000 nM.
On the same count and under the same terms, then `N=C(N)NCCCC(NS(=O)(=O)c1cccc2ccccc12)C(=O)N1CCCCCC1` (stereo not drawn), with 10000 nM; and `CCC1CCN(C(=O)C(CCCN=C(N)N)NS(=O)(=O)c2ccc3ccccc3c2)CC1` (stereo not drawn), with 1000 nM; and `CCC1CCN(C(=O)C(CCCN=C(N)N)NS(=O)(=O)c2cccc3c(Cl)cccc23)CC1` (stereo not drawn), with 2000 nM.
In the case of `COCCNC(=O)C(CCCNC(=N)N)NS(=O)(=O)c1cccc2c(N(C)C)cccc12` (stereo not drawn), the IC50 stood at 4000 nM.
The same measure, in the same setting: the figure for `N=C(N)NCCCC(NS(=O)(=O)c1cccc2ccccc12)C(=O)N1CCOCC1` (stereo not drawn) is 20000 nM; for `CCC1CCN(C(=O)C(CCCN=C(N)N)NS(=O)(=O)c2cccc3c(N(CC)CC)cccc23)CC1` (stereo not drawn) it is 300 nM; for `CCC1CCN(C(=O)C(CCCN=C(N)N)NS(=O)(=O)c2ccc3cc4c(cc3c2)OCCO4)CC1` (stereo not drawn) it is 10000 nM.
In the case of `CCC1CCN(C(=O)C(CCCNC(=N)N)NS(=O)(=O)c2ccc3c(c2)Cc2ccccc2O3)CC1` (stereo not drawn), the IC50 came to 300 nM.
Still for that read-out and setting: the figure for `CC1CCN(C(=O)C(CCCN=C(N)N)NS(=O)(=O)c2ccc3c(c2)OCCCO3)CC1` (stereo not drawn) is 8000 nM.
Regarding `CCC1CCN(C(=O)C(CCCN=C(N)N)NS(=O)(=O)c2cc(OC)c3ccccc3c2)CC1` (stereo not drawn), the IC50 came out at 1000 nM.
As for `N=C(N)NCCCC(NS(=O)(=O)c1ccc2ccccc2c1)C(=O)N1CCOCC1` (stereo not drawn), the IC50 amounted to 20000 nM.
As to `CN(Cc1ccccc1)C(=O)C(CCCN=C(N)N)NS(=O)(=O)c1cccc2c(N(C)C)cccc12` (stereo not drawn), the IC50 was determined as 7000 nM.
Same read-out and setting: the figure for `CCC1CCN(C(=O)C(CCCN=C(N)N)NS(=O)(=O)c2ccc(OC)c3ccccc23)CC1` (stereo not drawn) is 2000 nM; for `CN(C)c1cccc2c(S(=O)(=O)NC(CCCNC(=N)N)C(=O)N3CCCCCC3)cccc12` (stereo not drawn) it is 900 nM.
On the same count and under the same terms, then `CCc1cc2cc(S(=O)(=O)NC(CCCN=C(N)N)C(=O)N3CCC(CC)CC3)ccc2oc1=O` (stereo not drawn), with 1000 nM.
Same read-out and setting: then `CCC1CCN(C(=O)C(CCCN=C(N)N)NS(=O)(=O)c2cccc3c(OC)cccc23)CC1` (stereo not drawn), with 600 nM.
In the case of `CCC1CCN(C(=O)C(CCCNC(=N)N)NS(=O)(=O)c2ccc3c(c2)Oc2ccccc2O3)CC1` (stereo not drawn), the IC50 was 150 nM.
With `CC1CCN(C(=O)C(CCCNC(=N)N)NS(=O)(=O)c2cccc3c2CCCC3)CC1` (stereo not drawn), the IC50 was determined as 1000 nM.
For the compound `COCCNC(=O)C(CCCN=C(N)N)NS(=O)(=O)c1cccc2c1CCCC2` (stereo not drawn), the IC50 amounted to 40000 nM.

The target of the next assay is Prothrombin (Bos taurus) (UniProt P00735). As to the kind of experiment: Percentage of rate of hydrolysis in 4 hr incubation by thrombin. The class given is functional.
Conditions: not given
Put shortly: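 Test compounds at 1 mM in 0.1 M Tris-HCl, pH 8.0, were incubated with thrombin (100 units in a 1.0 mL reaction) at 37 °C for 4 h. Hydrolysis rate was followed titrimetrically with a pH-stat and automatic burette at 37 °C and pH 8.0.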
`CCCCN(C)C(=O)C(CCCN=C(N)N)NS(=O)(=O)c1cccc2c(N(C)C)cccc12` (stereo not drawn) yielded a Hydrolysis of 0%.
`COCCNC(=O)C(CCCN=C(N)N)NS(=O)(=O)c1cccc2c(N(C)C)cccc12` (stereo not drawn) registered a Hydrolysis of 0%.
Still for that read-out and setting: then `CCC1CCN(C(=O)C(CCCN=C(N)N)NS(=O)(=O)c2cccc3c(N(C)C)cccc23)CC1` (stereo not drawn), with 0%; and `CCCCNC(=O)C(CCCN=C(N)N)NS(=O)(=O)c1cccc2c(N(C)C)cccc12` (stereo not drawn), with 0%.
Still for that read-out and setting: the figure for `CN(C)c1cccc2c(S(=O)(=O)NC(CCCN=C(N)N)C(=O)N3CCCCC3)cccc12` (stereo not drawn) is 0%.

The values above are taken from ChEMBL document CHEMBL1121484, “Thrombin inhibitors. 2. Amide derivatives of N alpha-substituted L-arginine” (J Med Chem, 1980).
